Measurements as given in ChEMBL document CHEMBL1144689, “Antileukemic activity of genistein, a major isoflavone present in soy products” (J Nat Prod, 2008).

What was measured:
MOLT-3 [1] = test: Growth inhibition of human MOLT3 cells after 48 hrs; type: functional
Summary of the method: (§1)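 Human leukemic cells (RPMI-1640, 10% heat-inactivated FBS), log phase, seeded at 2 × 10^4 cells/mL. Exposed to 1, 2, 5, 10 or 20 µM (DMSO stock). Cell number counted with a Coulter particle counter at 48 h. Growth inhibition as % of untreated control. IG50 is the concentration giving 50% inhibition. Triplicate, three repeats, mean ± SEM.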

HL-60 [2] = test: Growth inhibition of human HL60 cells after 48 hrs; type: functional; summary of the method: as §1
Raji [3] = test: Growth inhibition of human Raji cells after 48 hrs; type: functional; summary of the method: as §1
[4] = Growth inhibition of human KG1a cells after 48 hrs; type: functional, KG-1a; summary of the method: as §1
MOLT-3 [5] = test: Antileukemic activity against human MOLT3 cells at 1 uM after 24 hrs by clonogenic assay; type: functional
Summary of the method: (§2)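 Log-phase cells at 2 × 10^4 cells/mL in RPMI-1640 with 10% heat-inactivated FBS, 37 °C, 5% CO2. Drug (DMSO stock) at 1, 2, 5, 10 or 20 µM for 24 h, removed by centrifugation. 100 cells plated in 0.45% soft agar with 20% serum. Colonies >50 cells counted after 15 days. Loss of clonogenicity as % of untreated control. Triplicate, three repeats, mean ± SEM.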

HL-60 [6] = test: Antileukemic activity against human HL60 cells at >2 uM after 24 hrs by clonogenic assay; type: functional; summary of the method: as §2
Raji [7] = test: Antileukemic activity against human Raji cells at >2 uM after 24 hrs by clonogenic assay; type: functional; summary of the method: as §2
MOLT-3 [8] = test: Antileukemic activity against human MOLT3 cells after 24 hrs by clonogenic assay; type: functional; details: MOLT-3, 24 h, read-out: LC50 (the source's name)
Summary of the method: (§3)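 Log-phase cells seeded at 2 × 10^4 cells/mL in RPMI-1640 with 10% heat-inactivated FBS at 37 °C, 5% CO2, then exposed 24 h to 1–20 µM (DMSO stock). Drug washed out by centrifugation. 100 cells plated in 0.45% soft agar with 20% serum for 15 days, and colonies (>50 cells) counted. Loss of clonogenicity is relative to untreated control. Triplicates, repeated three times, mean ± SEM. LC50 read from the dose curve.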

HL-60 [9] = test: Antileukemic activity against human HL60 cells after 24 hrs by clonogenic assay; type: functional; details: HL-60, 24 h, read-out: LC50 (the source's name); summary of the method: as §3
Raji [10] = test: Antileukemic activity against human Raji cells after 24 hrs by clonogenic assay; type: functional; details: read-out: LC50 (the source's name); summary of the method: as §3
L1210 [11] = test: Growth inhibition of mouse L1210 cells at 1 uM after 12 hrs; type: functional; details: L1210, 12 h, read-out: GI
Summary of the method: (§4)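 For L1210 (RPMI-1640, 5% heat-inactivated FCS, 6 µM 2-mercaptoethanol), log-phase cultures at 2 × 10^4 cells/mL were given 1–20 µM for 12, 24 or 48 h. Coulter particle counter counts were expressed as % growth inhibition versus untreated control. IG50 was taken at 24 h. Triplicate, three repeats, mean ± SEM.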

L1210 [12] = test: Growth inhibition of mouse L1210 cells at 1 uM after 24 hrs; type: functional; details: L1210, 24 h, read-out: GI; summary of the method: as §4
L1210 [13] = test: Growth inhibition of mouse L1210 cells at 1 uM after 48 hrs; type: functional; details: L1210, 48 h, read-out: GI; summary of the method: as §4
L1210 [14] = test: Growth inhibition of mouse L1210 cells at 2 uM after 12 hrs; type: functional; details: L1210, 12 h, read-out: GI; summary of the method: as §4
L1210 [15] = test: Growth inhibition of mouse L1210 cells at 2 uM after 24 hrs; type: functional; details: L1210, 24 h, read-out: GI; summary of the method: as §4
L1210 [16] = test: Growth inhibition of mouse L1210 cells at 2 uM after 48 hrs; type: functional; details: L1210, 48 h, read-out: GI; summary of the method: as §4
L1210 [17] = test: Growth inhibition of mouse L1210 cells at 5 uM after 12 hrs; type: functional; details: L1210, 12 h, read-out: GI; summary of the method: as §4
L1210 [18] = test: Growth inhibition of mouse L1210 cells at 5 uM after 24 hrs; type: functional; details: L1210, 24 h, read-out: GI; summary of the method: as §4
L1210 [19] = test: Growth inhibition of mouse L1210 cells at 5 uM after 48 hrs; type: functional; details: L1210, 48 h, read-out: GI; summary of the method: as §4
L1210 [20] = test: Growth inhibition of mouse L1210 cells at 10 uM after 12 hrs; type: functional; details: L1210, 12 h, read-out: GI; summary of the method: as §4
L1210 [21] = test: Growth inhibition of mouse L1210 cells at 10 uM after 24 hrs; type: functional; details: L1210, 24 h, read-out: GI; summary of the method: as §4
L1210 [22] = test: Growth inhibition of mouse L1210 cells at 10 uM after 48 hrs; type: functional; details: L1210, 48 h, read-out: GI; summary of the method: as §4
L1210 [23] = test: Growth inhibition of mouse L1210 cells at 20 uM after 12 hrs; type: functional; details: L1210, 12 h, read-out: GI; summary of the method: as §4
L1210 [24] = test: Antileukemic activity against mouse L1210 cells at 1 uM after 12 hrs by clonogenic assay; type: functional
Summary of the method: (§5)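 Murine L1210 cells cultured in RPMI-1640 with 5% heat-inactivated FCS and 6 µM 2-mercaptoethanol. Log-phase cells at 2 × 10^4 cells/mL exposed to 1–20 µM for 12, 24 or 48 h, then drug removed by centrifugation. 100 cells plated in 0.45% soft agar with 10% serum. Colonies >50 cells counted at day 7. Result as % relative to untreated control. Triplicate, three repeats, mean ± SEM.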

L1210 [25] = test: Antileukemic activity against mouse L1210 cells at 1 uM after 48 hrs by clonogenic assay; type: functional; summary of the method: as §5
L1210 [26] = test: Antileukemic activity against mouse L1210 cells at 2 uM after 12 hrs by clonogenic assay; type: functional; summary of the method: as §5

Structure (SMILES): O=c1c(-c2ccc(O)cc2)coc2cc(O)cc(O)c12 [GENISTEIN]
- IG50 (MOLT-3 [1]): 12.7 µM
- IG50 (HL-60 [2]): 18.2 µM
- IG50 (Raji [3]): 18.6 µM
- IG50 [4]: 23 µM
- Activity (MOLT-3 [5]): >10%
- Activity (HL-60 [6]): >10%
- Activity (Raji [7]): >10%
- CC50 (MOLT-3 [8]): 7.5 µM
- CC50 (HL-60 [9]): 6.3 µM
- CC50 (Raji [10]): 13.7 µM
- inhibition of growth at 1 µM (L1210 [11]): 3.2%
- inhibition of growth at 1 µM (L1210 [12]): 4.1%
- inhibition of growth at 1 µM (L1210 [13]): 13.2%
- inhibition of growth at 2 µM (L1210 [14]): 6.2%
- inhibition of growth at 2 µM (L1210 [15]): 11.4%
- inhibition of growth at 2 µM (L1210 [16]): 21.9%
- inhibition of growth at 5 µM (L1210 [17]): 15.1%
- inhibition of growth at 5 µM (L1210 [18]): 28.5%
- inhibition of growth at 5 µM (L1210 [19]): 55.9%
- inhibition of growth at 10 µM (L1210 [20]): 23.8%
- inhibition of growth at 10 µM (L1210 [21]): 42.8%
- inhibition of growth at 10 µM (L1210 [22]): 79.2%
- inhibition of growth at 20 µM (L1210 [23]): 54.2%
- Activity (L1210 [24]): 11%
- Activity (L1210 [25]): 11.9%
- Activity (L1210 [26]): 14%
